Compounds with a hit are over-represented: about 3.7% of the library has one in this group of screens.
Kir21 inh: Kir2.1 (mouse) channel inhibition. actives 0.85% (n = 310,000). B-score at 10 µM. HEK293-Kir2.1, FluxOR thallium flux fluorescence; stronger effect = lower value. P35561. AID 1672;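 active means fluorescence ratio B-score at or below minus 3 SD of library scores, with starting-brightness B-score within 2 SD, cut at about -4.2 in these data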;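 further: channel flux triggered by added potassium and thallium sulfate stimulus; B-score of peak minus minimum fluorescence over baseline after thallium stimulus; more negative B-score means stronger Kir2.1 block with less thallium influx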
KCNK3 block: human KCNK3 channel inhibition, primary screen; O14649; CHO-KCNK3 thallium flux, FluxOR fluorescence; stronger effect = lower value; B-score at 10 µM; actives 0.84% (n = 340,000);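 active means B-score under library mean minus 4 SD, starting fluorescence ratio at most library mean plus 5 SD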;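 further: more negative B-score means stronger inhibition of thallium flux through KCNK3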
KCNK9 block: human KCNK9 channel inhibition | Q9NPC2 | HEK293 KCNK9, FluxOR thallium flux fluorescence; stronger effect = lower value | B-score at 10 µM | actives 1.2% (n = 310,000) | AID 488922;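 active means ratio B-score over 3 SD below the library mean, with starting fluorescence within 5 SD of its mean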;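 further: negative B-score means less thallium flux so channel inhibition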
Target sequence (Q9NPC2 whole entry, looked up): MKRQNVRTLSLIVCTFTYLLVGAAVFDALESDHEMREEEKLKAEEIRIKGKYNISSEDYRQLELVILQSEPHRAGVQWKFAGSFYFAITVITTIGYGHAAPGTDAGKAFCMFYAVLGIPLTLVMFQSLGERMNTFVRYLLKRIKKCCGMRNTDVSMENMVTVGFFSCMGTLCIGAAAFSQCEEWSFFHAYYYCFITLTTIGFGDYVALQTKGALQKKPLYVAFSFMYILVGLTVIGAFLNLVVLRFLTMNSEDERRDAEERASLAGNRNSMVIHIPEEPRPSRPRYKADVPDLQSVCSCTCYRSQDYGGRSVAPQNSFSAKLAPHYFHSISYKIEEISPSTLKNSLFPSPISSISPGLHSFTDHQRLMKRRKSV
KCNQ1 block: human KCNQ1 channel inhibition | AID 2642 | CHO-K1 KCNQ1, FluxOR thallium flux fluorescence; stronger effect = higher value | B-score at 10 µM | actives 1.3% (n = 310,000);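 active means compounds whose thallium flux B-score, printed positive for inhibition, exceeds three library SD while starting fluorescence stays within three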;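 further: channel opened by potassium depolarization with thallium stimulus after 20 min compound exposure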
hERG rescue: hERG (human) protection from proarrhythmic block | CHO-hERG, FluxOR thallium flux, dofetilide IC70 present | AID 1511 | activation (rescue from dofetilide block), less the hit threshold, % at 10 µM | actives 0.51% (n = 310,000);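 active means activation above the mean of controls blocked by dofetilide plus 5 SD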;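 further: thallium influx through hERG after potassium depolarization seen as dye fluorescence rise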
KCNQ1 pot: potentiators or activators of human KCNQ1 potassium channel | AID 2648 | CHO-K1 KCNQ1, thallium flux FluxOR fluorescence; stronger effect = higher value | actives 0.35% (n = 310,000) | P51787 | B-score at 10 µM;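 active means fluorescence ratio B-score, a plate-corrected score, at least three library SD, with initial intensity B-score within 5 SD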
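System: CHO-K1 cells stably expressing KCNQ1 / Medium: assay buffer for compound exposure, DMSO matched across wells / Reagent: thallium- and potassium-containing depolarizing buffer / Compound: one concentration, matched DMSO / Incubation: 20 min compound pretreatment at room temperature / Measured by: kinetic FluxOR fluorescence, 10 s baseline plus 110 s post-stimulus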
KCNK9 inh conf: human KCNK9 inhibitor confirmation; HEK293 KCNK9 cells, FluxOR thallium flux fluorescence; actives 43% (n = 4,900); inhibition, % at 10 µM; shares compounds with KCNK9 block; AID 492992;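 active means thallium signal inhibited by more than 5 SD of the compound-free buffer control wells, on both duplicate plates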;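 further: 0% = assay buffer control wells without compound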
Kir2-1 spec: tests whether KCNK9 modulators also affect mouse Kir2.1 | actives 4% (n = 4,900) | Kir2.1 cells, FluxOR thallium flux fluorescence | inhibition, % at 10 µM | shares compounds with KCNK9 block;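 active means thallium signal drop more than 5 SD beyond the mean of the no-compound control wells, seen in both duplicate plates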;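 further: signal is fluorescence rise after thallium addition divided by baseline fluorescence; plate controls were assay buffer only for no effect and full block by chlorpromazine control for full effect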
KCNK9 uninduced: second counter-screen for KCNK9 modulators: effect in non-induced cells. shares compounds with KCNK9 block. non-induced KCNK9-HEK293, FluxOR thallium flux. inhibition, % at 10 µM. actives 40% (n = 4,900). AID 492997;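 active means thallium signal drop beyond 5 SD of the untreated control mean, on both duplicate plates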;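 further: plate controls were buffer only IC0 wells for no effect and SID17386958 at its maximal inhibitory level for full effect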
An asterisk follows results filed as active.

O=C(C[C@H]1C/C=C\CC[C@H](Cc2ccc(F)cc2)C(=O)O[C@H](c2ccccc2)CNC1=O)N[C@H](CO)Cc1ccccc1 was read as KCNK3 block inactive.
CCc1ccc(/C=C\C(=O)N2CCCC2)cc1 was read as Kir21 inh -0.75, KCNK3 block inactive, KCNK9 block inactive, KCNQ1 block inactive, hERG rescue -6 and KCNQ1 pot inactive.
For C=CCN(C(=O)c1oc2c(Cl)cc(C)cc2c1C)C1CCS(=O)(=O)C1 (stereo not drawn) the results were Kir21 inh -1.9, KCNK3 block inactive, KCNK9 block inactive, KCNQ1 block inactive, hERG rescue -7, KCNQ1 pot inactive, KCNK9 inh conf inactive, Kir2-1 spec inactive and KCNK9 uninduced inactive.
Screening COc1ccc(C(=O)c2coc3ccc(O)c(CN4CCCCC4)c23)cc1 returned Kir21 inh -3.8, KCNK3 block inactive, KCNK9 block inactive, KCNQ1 block inactive, hERG rescue -11, KCNQ1 pot inactive, KCNK9 inh conf inactive, Kir2-1 spec inactive and KCNK9 uninduced inactive.
For O=S(=O)(NC1CCCCC1Nc1ccc(Cl)cc1)c1ccccc1 (stereo not drawn) the results were Kir21 inh 0.18, KCNK3 block inactive, KCNK9 block inactive, KCNQ1 block inactive, hERG rescue -10 and KCNQ1 pot inactive.
Cc1cc(C)c(S(=O)(=O)Nc2ccc(C(=O)O)cc2)cc1S(=O)(=O)Nc1ccc(C(=O)O)cc1 was read as Kir21 inh 0.03, KCNK3 block inactive, KCNK9 block inactive, KCNQ1 block inactive, hERG rescue -11 and KCNQ1 pot inactive.
Screening O=C(Nc1ccc2c(c1)N(S(=O)(=O)c1cccs1)CCC2)c1c(F)cccc1Cl returned Kir21 inh -0.15, KCNK3 block inactive, KCNK9 block -11*, KCNQ1 block inactive, hERG rescue -13, KCNQ1 pot inactive, KCNK9 inh conf inactive, Kir2-1 spec inactive and KCNK9 uninduced 36%*.
COc1ccc(C)cc1NC(=O)C(OC(=O)c1ccc(Cl)c(S(=O)(=O)N(C)c2ccccc2)c1)c1ccccc1 (stereo not drawn) was read as Kir21 inh -0.41, KCNK3 block -9.8*, KCNK9 block -9.6*, KCNQ1 block inactive, hERG rescue -6, KCNQ1 pot inactive, KCNK9 inh conf 42%*, Kir2-1 spec inactive and KCNK9 uninduced inactive.
For CC(C)[C@H](NC(=O)OCc1ccccc1)C(=O)OCC(=O)Nc1ccc(N2CCOCC2)cc1 the results were Kir21 inh 1.6, KCNK3 block inactive, KCNK9 block inactive, KCNQ1 block inactive, hERG rescue -18 and KCNQ1 pot inactive.
For Cc1ccc(C)c(C(=O)OCC(=O)N(C)c2ccccc2)c1 the results were Kir21 inh -1.2, KCNK3 block inactive, KCNK9 block inactive, KCNQ1 block inactive, hERG rescue -6, KCNQ1 pot inactive, KCNK9 inh conf inactive, Kir2-1 spec inactive and KCNK9 uninduced inactive.
For O=S(=O)(NCC(c1ccco1)N1CCN(c2ccccc2F)CC1)c1ccc(F)cc1 (stereo not drawn) the results were Kir21 inh 1.1, KCNK3 block inactive, KCNK9 block -13*, KCNQ1 block inactive, hERG rescue -8, KCNQ1 pot inactive, KCNK9 inh conf 46%*, Kir2-1 spec inactive and KCNK9 uninduced 34%*.
`O=C(CNC(c1ccccc1)c1ccccc1)Nc1ccccc1-c1ccccc1` gave Kir21 inh -2.1, KCNK3 block inactive, KCNK9 block -12*, KCNQ1 block inactive, hERG rescue -14, KCNQ1 pot inactive, KCNK9 inh conf 26%*, Kir2-1 spec inactive and KCNK9 uninduced 42%*.
Cc1ccc(C(C)NC(=O)COC(=O)C2=COCCO2)cc1C (stereo not drawn) was read as KCNK3 block inactive.
Screening COc1cccc(/C=N/N2C(=O)CSC2=S)c1O returned Kir21 inh 0.43, KCNK3 block inactive, KCNK9 block inactive, KCNQ1 block inactive, hERG rescue -7 and KCNQ1 pot inactive.
O=C1NN(c2ccccc2)C(=O)/C1=C\c1cccc(OC(=O)c2cccs2)c1 was read as Kir21 inh 0.12, KCNK3 block inactive, KCNK9 block inactive, KCNQ1 block inactive, hERG rescue -4 and KCNQ1 pot inactive.
Screening CC(Sc1nnc(-c2ccccc2F)n1C1CC1)C(=O)NC(N)=O (stereo not drawn) returned Kir21 inh -0.05, KCNK3 block inactive, KCNK9 block inactive, KCNQ1 block inactive, hERG rescue -4 and KCNQ1 pot inactive.
Screening CSc1ccccc1NC(=O)c1ccc(CN2CCOCC2)cc1 returned Kir21 inh -0.23, KCNK3 block inactive, KCNK9 block -11*, KCNQ1 block inactive, hERG rescue -5, KCNQ1 pot inactive, KCNK9 inh conf inactive, Kir2-1 spec inactive and KCNK9 uninduced inactive.
`COc1ccc(CNC(=O)C(c2ccccc2F)N(C(=O)c2csnn2)C2CC2)cc1` (stereo not drawn) gave Kir21 inh -0.08, KCNK3 block inactive, KCNK9 block inactive, KCNQ1 block inactive, hERG rescue -8 and KCNQ1 pot inactive.
For CCc1nc(N2CCN(C(=O)c3ccco3)CC2)c2c3c(sc2n1)CCCC3 the results were Kir21 inh 0.25, KCNK3 block inactive, KCNK9 block -10*, KCNQ1 block inactive, hERG rescue -15, KCNQ1 pot inactive, KCNK9 inh conf 50%*, Kir2-1 spec inactive and KCNK9 uninduced inactive.
Screening COC(=O)C(CCSC)NC(=O)C12CC3CC(CC(C3)C1)C2 (stereo not drawn) returned Kir21 inh 0.85, KCNK3 block inactive, KCNK9 block inactive, KCNQ1 block inactive, hERG rescue 0 and KCNQ1 pot inactive.
COC(=O)C(C)NC(=O)C12CC3CC(C1)CC(c1ccc(C)cc1)(C3)C2 (stereo not drawn) was read as Kir21 inh 0.16, KCNK3 block inactive, KCNK9 block inactive, KCNQ1 block inactive, hERG rescue -4, KCNQ1 pot inactive, KCNK9 inh conf inactive, Kir2-1 spec inactive and KCNK9 uninduced inactive.
